Most compounds without a hit are left out; they make up all but 5.5% or so of the library.
STAT1 inh-1 = STAT1 signaling inhibitors, primary screen, cell-based, HTS, luciferase reporter; NIH 3T3 STAT1-luciferase reporter, IFN-gamma, luminescence; inhibition, % at 5.5 µM; 200,000 compounds, 0.35% hits;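 active = inhibition above a set limit, the mean inhibition across all tested compounds plus 3 SD, cut at about 34% in these data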;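 also: 0% = IFN-gamma with DMSO and 100% = IFN-gamma with 300 µM nifuroxazide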
STAT1 act-1 = STAT1 signaling activators, primary screen, cell-based, HTS, luciferase reporter; NIH 3T3 STAT1-luciferase reporter, IFN-gamma, luminescence; 100% = IFN-gamma alone, no compound; activation (% of control), % at 5.5 µM; 200,000 compounds, 2.6% hits;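 active = activation above the screen-wide mean activation plus 3 SD, cut at about 130% in these data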;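 also: raw ratio to IFN-gamma control signal so 100% means no change and 0% no light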
HSV augment = enhancers of HSV replication in host cells, fold increase, host cell viability. HSV replication augmentation in cells. maximum fold increase. 220,000 compounds, 0.005% hits. AID 1956, 2009; in the data active = maximum fold increase above about 1.5; inconclusive = no clear call, values can overlap the other calls; tested in PC3 cells
STAT3 blocker = IL-6 driven STAT3 reporter inhibitors, primary screen, U3A cells, luciferase, luminescence, MLSCN library | IL-6 STAT3-luciferase reporter; host cell line lacks STAT1 | inhibition, % at 5.5 µM | 190,000 compounds, 0.89% hits | AID 862, 2007;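 active = inhibition above the mean inhibition across all screened compounds plus 3 SD, cut at about 44% in these data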;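 also: 0% = DMSO only wells and 100% = 100 µM nifuroxazide control wells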
STAT3 act-1 = IL-6 driven STAT3 reporter potentiators, primary screen, U3A cells, luciferase, luminescence, MLSCN library; IL-6 STAT3-luciferase reporter; 100% = signal with IL-6 EC80 alone; activation (% of control), % at 5.6 µM; 190,000 compounds, 0.91% hits; AID 871, 2007;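 active = activation above the screen-wide mean of compound activation plus 3 SD, cut at about 130% in these data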;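 also: 0% = background luminescence of wells with medium and substrate only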
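system = STAT3-luciferase reporter U3A cells | reagent = IL-6 stimulus at 33 ng/mL final | timing = 1 h compound pre-exposure, 6 h IL-6 stimulation, 37 °C | measured by = luminescence | evaluation = % activation versus median of IL-6-stimulated wells | control set = IL-6-only wells as 100% reference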
KCC2 mod = KCC2 cotransporter modulators, thallium flux, primary screen, cell-based, HEK293 KCC2, FluoZin-2 fluorescence, MLSMR; Solute carrier family 12 member 5 (Homo sapiens), Q9H2X9; KCC2 cells, thallium flux FluoZin-2 fluorescence; B-score of Tl+ flux slope (higher = more flux/activation; lower = inhibition) at 10 µM; 190,000 compounds, 2.2% hits; AID 1456, 2008;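 active = thallium flux slope and its plate-corrected score both differing from the plate sample mean at a set confidence after two filtering rounds, in either direction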;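 also: slope of fluorescence scaled to starting intensity during 10 to 20 s after thallium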
STAT3 act-2 = STAT3 reporter potentiators, retest of hits, confirmation, U3A cells, luciferase, luminescence | shares compounds with STAT3 act-1 | IL-6 potentiation; U3A cells lack STAT1; 100 means same as IL-6 alone | potentiation (% of control), % at 5.7 µM | 1,200 compounds, 64% hits;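 active = percent activation of the STAT3 luciferase reporter above a set limit taken from the earlier primary screen, cut at about 130% in these data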;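 also: 0% = background signal of medium plus substrate and 100% = median of IL-6 with DMSO wells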
NFkB act 2 = NF-kB reporter activators in human cells, counter-screen for STAT3 activator project; shares compounds with STAT3 act-1; NF-kappaB reporter activation; activation (% of control), % at 5.7 µM; 1,200 compounds, 11% hits; AID 1309, 2008; in the data active = activation above about 120%;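 also: reporter induced by TNF-alpha stimulation; 100% = median of stimulated DMSO wells and 0% = no signal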
STAT1 act-2 = STAT1 reporter activators, IFN-gamma induced, counter-screen for STAT3 activator project, cell-based, NIH 3T3, luciferase luminescence; AID 1318, 2008; shares compounds with STAT3 act-1; activation (% of control), % at 5.7 µM; 1,200 compounds, 13% hits; NIH 3T3 STAT1-luciferase reporter;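 active = activation above the solvent-only control well mean plus 3 SD, set per screening run, cut at about 120% in these data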;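 also: 100% = IFN-gamma with DMSO median signal so 100% means no change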
STAT1 inh-2 = STAT1 signaling inhibitors, confirmation, cell-based, HTS, luciferase reporter; NIH 3T3 STAT1-luciferase reporter, IFN-gamma, luminescence; shares compounds with STAT1 inh-1; inhibition, % at 5.5 µM; AID 1263, 2008; 200 compounds, 55% hits;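 active = triplicate mean inhibition exceeding the hit cutoff computed for the primary STAT1 screen, cut at about 35% in these data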;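 also: 0% = DMSO with IFN-gamma and 100% = 300 µM nifuroxazide with IFN-gamma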
NFkB inh = NF-kB reporter inhibitors, TNF-alpha stimulated, counter-screen for STAT1 inhibitor project, cell-based, HEK293T, luciferase luminescence; shares compounds with STAT1 inh-1; TNF-alpha induced; inhibition, % at 5.7 µM; 200 compounds, 30% hits; AID 1303, 2008;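 active = inhibition above the mean of solvent-only control wells plus 3 SD of those wells, cut at about 15% in these data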;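 also: 0% = DMSO with TNF-alpha and 100% = MG-132 control with TNF-alpha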
STAT3 inh STAT1c = STAT3 reporter inhibition by STAT1 hits, counter-screen for STAT1 inhibitor project, U3A cells, luciferase, luminescence, triplicate | IL-6 STAT3 luciferase reporter; cells lacking STAT1 | 200 compounds, 20% hits | inhibition, % at 5.7 µM | shares compounds with STAT1 inh-1;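 active = inhibition above the mean of solvent-only control wells plus 3 SD, set per campaign, cut at about 25% in these data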;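 also: 0% = IL-6 plus DMSO and 100% = IL-6 plus nifuroxazide control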
KCC2 sec1 = KCC2 modulators in sodium-free buffer, confirmation, cell-based, HEK293 KCC2, thallium flux, secondary assay | shares compounds with KCC2 mod | FluoZin2 fluorescence; hits give high values | normalised thallium flux (F/F0 slope) at 10 µM | 3,700 compounds, 15% hits | AID 1713, 2009;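 active = thallium flux slope above the same plate's solvent-only control mean plus 3 SD; inconclusive = the two replicate wells disagree; inactive = no significant difference from solvent-only control wells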
KCC2 bumet counter = thallium flux persisting under bumetanide in KCC2 cells, confirmation, counter-screen for KCC2 modulator project, cell-based, HEK293 KCC2, FluoZin2, secondary assay 3 | shares compounds with KCC2 mod | HEK293-KCC2 + bumetanide/ouabain; hits give high values | normalized thallium flux at 10 µM | 3,700 compounds, 49% hits;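 active = thallium entry rate above the same plate's blocked-transporter control wells by more than 3 SD; inconclusive = the two repeat wells disagree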;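 also: raw slope of fluorescence over initial fluorescence between 10 and 20 s after thallium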
KCC2 secondary2 = KCC2 modulators without ouabain present, confirmation, cell-based, HEK293 KCC2, thallium flux, FluoZin2, secondary assay 2. shares compounds with KCC2 mod. thallium flux FluoZin2 fluorescence; actives lie on both sides; F/F0 rise rate, 10–20 s post-thallium. normalized thallium flux at 10 µM. 3,700 compounds, 23% hits. AID 1715, 2009;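 active = thallium flux slope more than 3 SD above or below the plate's solvent-only control mean, mostly below; inconclusive = the two repeat wells disagreed; inactive = no significant shift from solvent-only controls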;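 also: raw slope with 0.1% DMSO as baseline and bumetanide as block control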
HEK293 Tl flux = thallium flux modulation in parental HEK cells, confirmation, counter-screen for KCC2 modulator project, cell-based, counterscreen 1; 3,700 compounds, 46% hits; shares compounds with KCC2 mod; AID 1716, 2009; thallium flux rate (normalised fluorescence) at 10 µM; HEK293 parental cells, thallium flux FluoZin2, ouabain; baseline-ratio fluorescence slope, 10–20 s after thallium;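 active = thallium flux rate significantly above the same plate's solvent-only control wells, beyond their mean plus 3 SD; inconclusive = the two replicate wells gave conflicting results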
KCC2 ouabain = KCC2 inhibitors and activators, ouabain retest, confirmation, HEK-KCC2 cells | shares compounds with KCC2 mod | HEK293-KCC2, thallium flux FluoZin2 fluorescence; bidirectional: low = inhibitor, high = activator | raw Tl+ flux slope (below DMSO = inhibition, above = activation) at 10 µM | 3,700 compounds, 48% hits;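 active = thallium flux slope beyond 3 SD from same-plate DMSO control mean in most replicates, usually higher, sometimes lower; inconclusive = repeat tests gave conflicting results; inactive = no significant difference from controls in most replicates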;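 also: slope of initial-normalized fluorescence between seconds 10 and 20 after thallium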
HEK293 Tl flux2 = native HEK Tl+ uptake effects, second counter-screen – HEK cells, counterscreen 2, counter-screen for KCC2 modulator project, confirmation. HEK293 parental, thallium flux FluoZin-2 fluorescence slope. 3,700 compounds, 33% hits. AID 1718, 2009. thallium flux slope at 10 µM. shares compounds with KCC2 mod;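 active = thallium flux slope above the same plate's solvent-control mean plus 3 SD in both duplicate wells; inconclusive = duplicate wells that disagreed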;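 also: run without ouabain in cells lacking the KCC2 cotransporter; slope of fluorescence scaled to its starting value between 10 and 20 s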
The depositor's hits bear a star; i = inactive; u = inconclusive; x = no result given.

SMILES	STAT1 inh-1	STAT1 act-1	HSV augment	STAT3 blocker	STAT3 act-1	KCC2 mod	STAT3 act-2	NFkB act 2	STAT1 act-2	KCC2 sec1	KCC2 bumet counter	KCC2 secondary2	HEK293 Tl flux	KCC2 ouabain	HEK293 Tl flux2	others
N/C(=N\OC(=O)c1ccc(Cl)cc1)c1ccc(Cl)cc1	-13	112	i	6	99	0.8	x	x	x	x	x	x	x	x	x
COc1ccc(-c2csc(Nc3ccc(C)cn3)n2)cc1OC	-24	122	i	17	89	2.1	x	x	x	x	x	x	x	x	x
CCOC(=O)C(=CNc1cc(C)nn1-c1ccc(Cl)cc1)C(=O)OCC	59*	46	i	2	104	x	x	x	x	x	x	x	x	x	x	STAT1 inh-2=55*;NFkB inh=17*;STAT3 inh STAT1c=1
Cn1c(O)c(C2=c3ccccc3=NC2=O)[nH]c1=S	13	88	i	-47	142*	27*	155*	103	93	0.015*	0.061*	0.032	0.031*	0.043*	0.014*
Cc1ccc(/C=N/NC(=O)Cn2cncn2)cc1	-11	108	i	14	94	0.64	x	x	x	x	x	x	x	x	x
COc1ccc(-n2c(SCc3ccccn3)nc3c(c2=O)SCC3)cc1OC	40*	63	i	5	107	-2	x	x	x	x	x	x	x	x	x	STAT1 inh-2=30;NFkB inh=-2;STAT3 inh STAT1c=-24
CC(=C/c1ccco1)/C=N/N1CCN(c2ccccc2)CC1	-31	128	i	11	94	-0.15	x	x	x	x	x	x	x	x	x
CC(C)C(NC(=O)C(Cc1ccccc1)NC(=O)OCc1ccccc1)C(=O)O (stereo unspecified)	-2	100	i	8	96	0.026	x	x	x	x	x	x	x	x	x
CC(C)C(=O)Nc1ccc(-c2nc3ccccc3c(=O)o2)cc1	38*	64	i	21	86	-0.39	x	x	x	x	x	x	x	x	x	STAT1 inh-2=19;NFkB inh=14;STAT3 inh STAT1c=2
CS(=O)(=O)c1nc(-c2ccco2)cc(C(F)(F)F)n1	39*	64	i	4	103	x	x	x	x	x	x	x	x	x	x	STAT1 inh-2=40*;NFkB inh=-15;STAT3 inh STAT1c=-6
c1ccc2c(c1)cnc1ccccc12	x	x	i	x	x	-2.7	x	x	x	x	x	x	x	x	x
CCOc1ccccc1-n1nnnc1SCc1nc2ccccc2s1	-17	116	x	-70	166*	x	156*	119	128*	0.015	u	0.024*	0.0058*	0.013*	0.0091
Cc1nnc(SCC(=O)Nc2cc(-c3cc(C)c(C)cc3C)nn2-c2ccccc2)s1	9	92	i	-5	102	0.9	x	x	x	x	x	x	x	x	x
O=C(NC(=S)Nc1ccccc1N1CCCC1)c1cccc(F)c1	6	93	i	-57	152*	39*	154*	105	89	0.0062	0.062*	0.043*	0.027*	0.046*	0.028*
COc1ccc(OCC2c3cc(OC)c(OC)cc3CCN2C(=O)C(C)C)cc1 (stereo unspecified)	6	94	i	6	101	-0.97	x	x	x	x	x	x	x	x	x
O=C(NC(=S)Nc1ccccc1N1CCCC1)c1ccc(F)cc1	8	91	i	-39	145*	16*	149*	104	91	0.018*	0.05*	0.035	0.048*	0.039*	0.015*
CCC(=O)N1CCN(c2ccccc2NC(=O)COc2ccccc2Cl)CC1	6	95	i	-61	156*	x	143*	106	100	0.0079	u	0.037	u	0.019	0.01
CCn1c(NC(=O)c2cccs2)nc2ccccc21	-6	106	i	-45	146*	27*	131	106	107	0.0075	0.03*	0.036	0.019*	u	0.021*
S=C(NCc1ccco1)Nc1ccccc1	2	97	i	9	96	-1.6	x	x	x	x	x	x	x	x	x

Screens (PubChem)
